Laboratory results as given in ChEMBL document CHEMBL2163315, “Synthesis and SAR of geminal substitutions at the C5' carbosugar position of pyrimidine-derived HCV inhibitors” (Bioorg Med Chem Lett, 2012).

Assays:
[1] = Cytotoxicity against human hepatoma cells after 3 days by MTS assay; type: cell-based
Summary of the method: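 Replicon cells treated the same way as in the replicon activity assay (DMSO vehicle, 10% FBS, 3 days). Viability read three days post dosing by MTS (CellTiter 96 Aqueous One). CC50 is the concentration giving 50% inhibition relative to vehicle-treated cells.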

[2] = Cytotoxicity against human hepatoma cells assessed as effect on cellular GAPDH RNA level; type: cell-based
[3] = AUC (0 to 24 hrs) in cynomolgus monkey at 3 mg/kg, po; type: ADME, organism-based, Macaca fascicularis; set-up: time < 24 hr, dose 3 mg/kg, route oral; settings: plasma
Summary of the method: (§1)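 Oral dosing at 3 mpk to dog and monkey. Plasma exposure monitored over 0–24 h.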

[4] = Cytotoxicity against human hepatoma cells assessed as inhibition of [methyl-14C]thymidine incorporation in DNA after 3 days by scintillation proximity assay; type: cell-based; settings: for CC50 at 72 h: human hepatoma cells
Summary of the method: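 Replicon cells seeded in scintillating microplates one day before treatment. Various inhibitor concentrations added in triplicate together with [methyl-14C]-thymidine (final 0.5 µCi/mL media) and incubated three days. Incorporated label read by scintillation proximity counting. DNA CC50 is the concentration giving 50% inhibition of thymidine incorporation relative to vehicle-treated cells.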

Hepatitis C virus = test: Antiviral activity against Hepatitis C virus genotype 1b Con1 infected in human hepatoma cells assessed as inhibition of viral RNA replication by subgenomic replicon assay; type: functional, organism-based, Hepacivirus hominis; settings: genotype 1b Con 1
Summary of the method: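 Subgenomic 1b-Con1 replicon cells seeded at 5000 cells/well one day before dosing. Compound in DMSO added as 10 serial twofold dilutions in triplicate (final 0.5% DMSO, 10% FBS). Cells harvested three days post dosing. Replicon RNA quantified by real-time RT-PCR (Taqman), normalised to GAPDH RNA as endogenous control. EC50 calculated from the dose-response.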

[5] = Drug uptake in rat liver at 10 mg/kg, po after 6 hrs; type: ADME, organism-based; set-up: dose 10 mg/kg, route oral; settings: read-out: Drug uptake
Summary of the method: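 Rats dosed orally at 10 mpk. Compound concentration in liver measured at 6 h.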

[6] = Oral bioavailability in cynomolgus monkey at 3 mg/kg; type: ADME, organism-based, Macaca fascicularis; settings: in vivo
[7] = Oral bioavailability in rat at 10 mg/kg; type: ADME, organism-based; settings: in vivo
[8] = AUC (0 to 24 hrs) in dog at 3 mg/kg, po; type: ADME, organism-based, Canis lupus familiaris; set-up: time < 24 hr, dose 3 mg/kg, route oral; settings: plasma; summary of the method: as §1
[9] = AUC (0 to 24 hrs) in rat at 10 mg/kg, po; type: ADME, organism-based; set-up: time < 24 hr, dose 10 mg/kg, route oral; settings: plasma
Summary of the method: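 Oral dosing to rats at 10 mpk. Plasma exposure monitored over 0–24 h.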

[10] = Oral bioavailability in dog at 3 mg/kg; type: ADME, organism-based, Canis lupus familiaris; settings: in vivo
[11] = AUC (0 to 6 hrs) in rat at 10 mg/kg, po; type: ADME, organism-based; set-up: time < 6 hr, dose 10 mg/kg, route oral; settings: plasma
Summary of the method: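 Single oral dose of 10 mpk given to rats, as HCl salt. Plasma exposure expressed as AUC over 0–6 h.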

Row | SMILES | CC50 at 72 h [1] | CC50 [2] | AUC(0-t) at 24 h [3] | CC50 at 72 h [4] | EC50 (Hepatitis C virus) | concentration at 6 h [5] | bioavailability [6] | bioavailability [7] | AUC(0-t) at 24 h [8] | AUC(0-t) at 24 h [9] | bioavailability [10] | AUC(0-t) at 6 h [11] | CC25 ([4]; 72 h)
1 | COC[C@@H](C)Nc1nc(C)c(-c2nc3c(C)nccc3s2)c(N[C@@H]2C[C@H](C(C)(C)O)[C@@H](O)[C@H]2O)n1 | > 3 µM | > 3 µM | 10 µM·h | 25 µM | 0.02 µM | 900 ng/g | 50% | 81% | 4.2 µM·h | 18 µM·h | 50% | – | –
2 | CO[C@H](C)CNc1nc(C)c(-c2nc3c(C)nccc3s2)c(N[C@@H]2C[C@H](C(C)(C)O)[C@@H](O)[C@H]2O)n1 | > 25 µM | > 25 µM | 13 µM·h | 25 µM | 0.02 µM | 1300 ng/g | 45% | 58% | 3.2 µM·h | 6.7 µM·h | 56% | – | –
3 | Cc1nc(NCC2CCCCO2)nc(N[C@@H]2C[C@H](C(C)(C)O)[C@@H](O)[C@H]2O)c1-c1nc2c(C)nccc2s1 (stereo partly drawn) | > 25 µM | > 25 µM | – | – | 0.004 µM | 1800 ng/g | – | – | – | – | – | 9.9 µM·h | 3 µM
4 | CSCCNc1nc(C)c(-c2nc3c(C)nccc3s2)c(N[C@@H]2C[C@H](C(C)(C)O)[C@@H](O)[C@H]2O)n1 | > 25 µM | > 25 µM | – | – | 0.008 µM | – | – | – | – | – | – | 1.6 µM·h | –
5 | COCC1(CNc2nc(C)c(-c3nc4c(C)nccc4s3)c(N[C@@H]3C[C@H](C(C)(C)O)[C@@H](O)[C@H]3O)n2)CC1 | > 25 µM | > 25 µM | – | – | 0.02 µM | – | – | – | – | – | – | 0.7 µM·h | –
6 | Cc1nc(NCc2c(F)cc(F)cc2F)nc(N[C@@H]2C[C@H](C(C)(C)O)[C@@H](O)[C@H]2O)c1-c1nc2c(C)nccc2s1 | > 25 µM | > 25 µM | – | – | 0.004 µM | – | – | – | – | – | – | 0.4 µM·h | –
7 | Cc1nc(N[C@H](C)c2ccc(OC(F)(F)F)cc2)nc(N[C@@H]2C[C@H](C(C)(C)O)[C@@H](O)[C@H]2O)c1-c1nc2c(C)nccc2s1 | > 25 µM | > 25 µM | – | – | 0.18 µM | – | – | – | – | – | – | 1.2 µM·h | –
8 | Cc1nc(NCC(F)(F)F)nc(N[C@@H]2C[C@H](C(C)(C)O)[C@@H](O)[C@H]2O)c1-c1nc2c(C)nccc2s1 | > 12 µM | 20 µM | – | – | 0.01 µM | – | – | – | – | – | – | 1.8 µM·h | –
9 | Cc1nc(NCCN(C)C)nc(N[C@@H]2C[C@H](C(C)(C)O)[C@@H](O)[C@H]2O)c1-c1nc2c(C)nccc2s1 | 12 µM | 7 µM | – | – | 0.13 µM | – | – | – | – | – | – | – | –
10 | Cc1nc(NCCN2CCOCC2)nc(N[C@@H]2C[C@H](C(C)(C)O)[C@@H](O)[C@H]2O)c1-c1nc2c(C)nccc2s1 | > 25 µM | > 25 µM | – | – | 0.02 µM | – | – | – | – | – | – | 0.2 µM·h | –
11 | Cc1nc(NCC2CC2)nc(N[C@@H]2C[C@H](CO)[C@@H](O)[C@H]2O)c1-c1nc2cnccc2s1 | – | 3 µM | – | – | – | – | – | – | – | – | – | – | –
12 | Cc1nc(NCC2CC2)nc(N[C@@H]2C[C@H]([C@H](C)O)[C@@H](O)[C@H]2O)c1-c1nc2cnccc2s1.Cl | 13 µM | 18 µM | – | – | 0.02 µM | – | – | – | – | – | – | 1.3 µM·h | –
13 | Cc1nc(NCC2CC2)nc(N[C@@H]2C[C@H](C(C)(C)O)[C@@H](O)[C@H]2O)c1-c1nc2cnccc2s1.Cl | > 12 µM | > 12 µM | – | – | 0.02 µM | – | – | – | – | – | – | 8.5 µM·h | –
14 | Cc1nc(N[C@H](C)C2CC2)nc(N[C@@H]2C[C@H](C(C)(C)O)[C@@H](O)[C@H]2O)c1-c1nc2cnccc2s1 | 25 µM | > 25 µM | – | – | 0.03 µM | – | – | – | – | – | – | 11 µM·h | –
15 | COCCNc1nc(C)c(-c2nc3cnccc3s2)c(N[C@@H]2C[C@H](C(C)(C)O)[C@@H](O)[C@H]2O)n1 | > 25 µM | > 25 µM | – | – | 0.05 µM | – | – | – | – | – | – | 1.3 µM·h | –
16 | Cc1nc(NCC2CC2)nc(N[C@@H]2C[C@H](C(C)(C)O)[C@@H](O)[C@H]2O)c1-c1nc2c(C)nccc2s1 | > 25 µM | > 25 µM | 0.3 µM·h | 25 µM | 0.02 µM | 9500 ng/g | 6% | 39% | 4.9 µM·h | 10 µM·h | 66% | – | –
17 | Cc1nc(N[C@H](C)C2CC2)nc(N[C@@H]2C[C@H](C(C)(C)O)[C@@H](O)[C@H]2O)c1-c1nc2c(C)nccc2s1 | > 25 µM | > 25 µM | 0.5 µM·h | > 25 µM | 0.02 µM | 13700 ng/g | 4% | 54% | 2.1 µM·h | 19 µM·h | 32% | – | –
18 | COCCNc1nc(C)c(-c2nc3c(C)nccc3s2)c(N[C@@H]2C[C@H](C(C)(C)O)[C@@H](O)[C@H]2O)n1 | > 25 µM | > 25 µM | 3.7 µM·h | 7 µM | 0.02 µM | 1900 ng/g | 46% | 49% | 0.9 µM·h | 16 µM·h | 18% | – | –
19 | CCC(O)(CC)[C@H]1C[C@@H](Nc2nc(NCC3CC3)nc(C)c2-c2nc3c(C)nccc3s2)[C@H](O)[C@@H]1O | > 6 µM | > 6 µM | – | – | 0.005 µM | – | – | – | – | – | – | 10 µM·h | –
20 | CCC(O)(CC)[C@H]1C[C@@H](Nc2nc(NCCOC)nc(C)c2-c2nc3c(C)nccc3s2)[C@H](O)[C@@H]1O | > 25 µM | > 25 µM | – | – | 0.01 µM | – | – | – | – | – | – | 1.4 µM·h | –
21 | Cc1nc(NCC2CC2)nc(N[C@@H]2C[C@H](C3(O)CC3)[C@@H](O)[C@H]2O)c1-c1nc2c(C)nccc2s1 | > 25 µM | > 25 µM | – | – | 0.004 µM | – | – | – | – | – | – | 1.6 µM·h | –
22 | COCCNc1nc(C)c(-c2nc3c(C)nccc3s2)c(N[C@@H]2C[C@H](C3(O)CC3)[C@@H](O)[C@H]2O)n1 | 13 µM | > 25 µM | – | – | 0.007 µM | – | – | – | – | – | – | 3.9 µM·h | –
23 | COCC(O)(COC)[C@H]1C[C@@H](Nc2nc(NCC3CC3)nc(C)c2-c2nc3c(C)nccc3s2)[C@H](O)[C@@H]1O | > 6 µM | > 6 µM | – | 4 µM | 0.002 µM | – | – | – | – | – | – | – | –
24 | CCOCCNc1nc(C)c(-c2nc3c(C)nccc3s2)c(N[C@@H]2C[C@H](C(O)(COC)COC)[C@@H](O)[C@H]2O)n1 | 6 µM | > 12 µM | – | – | 0.003 µM | – | – | – | – | – | – | – | –
25 | Cc1nc(N)nc(N[C@@H]2C[C@H](C(C)(C)O)[C@@H](O)[C@H]2O)c1-c1nc2c(C)nccc2s1 | 6 µM | 4 µM | – | – | 0.04 µM | – | – | – | – | – | – | – | –
26 | Cc1nc(NC2CC2)nc(N[C@@H]2C[C@H](C(C)(C)O)[C@@H](O)[C@H]2O)c1-c1nc2c(C)nccc2s1 | > 6 µM | > 6 µM | – | – | 0.05 µM | – | – | – | – | – | – | 58 µM·h | –
27 | Cc1nc(N(C)CC2CC2)nc(N[C@@H]2C[C@H](C(C)(C)O)[C@@H](O)[C@H]2O)c1-c1nc2c(C)nccc2s1 | 23 µM | > 25 µM | – | – | 0.09 µM | – | – | – | – | – | – | – | –
